# Assay outcomes from PubChem.
# Compounds with a hit are over-represented: about 3.7% of the library has one in this group of screens.
# KCNK9 inh – human KCNK9 channel inhibition; Q9NPC2; HEK293 KCNK9, FluxOR thallium flux fluorescence; active compounds read low; B-score at 10 µM; 1.2% of 310,000 active; AID 488922;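 active = ratio B-score over 3 SD below the library mean, with starting fluorescence within 5 SD of its mean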;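 also: negative B-score means less thallium flux so channel inhibition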
# KCNQ1 pot – human KCNQ1 channel potentiation or activation; P51787; CHO-K1 KCNQ1, thallium flux FluxOR fluorescence; active compounds read high; B-score at 10 µM; 0.35% of 310,000 active;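 active = fluorescence ratio B-score, a plate-corrected score, at least three library SD, with initial intensity B-score within 5 SD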
#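 Assay system: stable KCNQ1 CHO-K1 line; medium: assay buffer, equal DMSO in all wells; timing: 90 min dye loading and 20 min compound exposure, both at room temperature; technique: kinetic FluxOR thallium fluorescence, 10-s 1-Hz baseline, 110-s post-stimulus read; read-out basis: B score of baseline-normalized fluorescence ratio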
# KCNK3 block – human KCNK3 channel inhibition, primary screen | B-score at 10 µM | O14649 | CHO-KCNK3 thallium flux, FluxOR fluorescence; active compounds read low | 0.84% of 340,000 active | AID 602410;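 active = B-score under library mean minus 4 SD, starting fluorescence ratio at most library mean plus 5 SD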;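 also: more negative B-score means stronger inhibition of thallium flux through KCNK3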
# hERG rescue – compounds protecting human hERG from proarrhythmic drug block | 0.51% of 310,000 active | Q12809 | AID 1511 | activation (rescue from dofetilide block), less the hit threshold, % at 10 µM | CHO-hERG, FluxOR thallium flux, dofetilide IC70 present;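 active = activation above the mean of controls blocked by dofetilide plus 5 SD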;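 also: thallium influx through hERG after potassium depolarization seen as dye fluorescence rise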
# Kir21 inh – Kir2.1 (mouse) channel inhibition. P35561. HEK293-Kir2.1, FluxOR thallium flux fluorescence; active compounds read low. B-score at 10 µM. 0.85% of 310,000 active;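 active = fluorescence ratio B-score at or below minus 3 SD of library scores, with starting-brightness B-score within 2 SD, cut at about -4.2 in these data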;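 also: channel flux triggered by added potassium and thallium sulfate stimulus; B-score of peak minus minimum fluorescence over baseline after thallium stimulus; more negative B-score means stronger Kir2.1 block with less thallium influx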
# Target sequence (P35561 whole entry, looked up): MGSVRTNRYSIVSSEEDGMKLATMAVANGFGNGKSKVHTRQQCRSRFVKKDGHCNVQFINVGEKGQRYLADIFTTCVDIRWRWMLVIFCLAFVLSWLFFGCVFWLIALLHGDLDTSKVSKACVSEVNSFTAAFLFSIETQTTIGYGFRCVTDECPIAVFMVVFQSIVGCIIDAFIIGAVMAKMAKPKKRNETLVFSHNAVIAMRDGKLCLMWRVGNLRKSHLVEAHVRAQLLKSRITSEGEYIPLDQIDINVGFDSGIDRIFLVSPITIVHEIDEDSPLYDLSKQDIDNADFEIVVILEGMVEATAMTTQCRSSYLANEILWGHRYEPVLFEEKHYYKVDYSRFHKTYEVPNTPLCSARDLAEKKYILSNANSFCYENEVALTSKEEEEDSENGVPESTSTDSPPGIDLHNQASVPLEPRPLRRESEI
# KCNQ1 block – human KCNQ1 channel inhibition; P51787; CHO-K1 KCNQ1, FluxOR thallium flux fluorescence; active compounds read high; B-score at 10 µM; 1.3% of 310,000 active; AID 2642;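 active = compounds whose thallium flux B-score, printed positive for inhibition, exceeds three library SD while starting fluorescence stays within three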;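 also: channel opened by potassium depolarization with thallium stimulus after 20 min compound exposure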
# * hit, by the source's call; i = inactive; x = no result given.
SMILES,KCNK9 inh,KCNQ1 pot,KCNK3 block,hERG rescue,Kir21 inh,KCNQ1 block
COc1ccc(-c2cc(C(=O)NCC(c3ccco3)N(C)C)c3ccccc3n2)cc1OC (stereo not drawn),i,i,i,-13.7,0.05,i
CC(C)(Sc1ccc(CCN(CCCCC2CCCCC2)C(=O)NC2CCCCC2)cc1)C(=O)O,x,x,i,x,x,x
Cc1cc(N2CCCC2=O)ccc1S(=O)(=O)NC1CCCCC1,i,i,i,-4.4,1.19,i
O=C(CS(=O)(=O)c1ccc(F)cc1)NCc1ccccc1,i,i,i,-8.6,0.56,i
C[C@@H](C(=O)CC(=O)OC(C)(C)C)[C@@H](O)c1c(F)cccc1Cl,-8.01*,i,i,-6.8,0.04,i
CCC(=O)N(CCC(c1ccccc1)c1ccco1)Cc1cccs1 (stereo not drawn),-13.7*,i,i,-10.6,-7.41*,i
CCOC(=O)N1CCN(C(=O)/C(=C/c2cccc3ccccc23)NC(=O)c2ccc(OC)c(OC)c2)CC1,i,i,i,-11.9,2.5,i
Cn1cc(/C=C/c2cc[n+](C)cc2)c2cc(F)ccc21,i,i,i,-35.9,-12.5,i
COCCOC(=O)c1c(C)oc2ccc(OCC=C(C)C)cc12,i,i,-9.07*,-0.9,0.31,i
COc1cccc(C(=O)N/N=C/C(Br)=C/c2ccccc2)c1,-8.06*,i,i,1.4,0.3,i
O=C(c1ccc(-n2cccn2)cc1)N1CCN(c2ncccc2C(F)(F)F)CC1,i,i,i,-0.1,0.45,i
CCOc1c(Cl)cc(C(=O)Nc2cccc(C(=O)O)c2)cc1Cl,i,i,i,-18.4,0.1,i
Cc1ccccc1NC(=O)c1cc(C(=O)c2cc(Cl)ccc2O)cn(-c2ccccc2C)c1=O,i,i,i,-7.2,0.44,9*
CCOCCn1c(=NC(=O)CSCC(=O)Nc2cc(C)on2)sc2cc(OC)ccc21,i,i,i,-4.8,-0.76,i
CC(OC(=O)Cn1cnc2c1c(=O)n(C)c(=O)n2C)C(=O)NC1(C#N)CCCCC1 (stereo not drawn),x,x,i,x,x,x
O=C(O)COc1c(-c2ccco2)oc2ccccc2c1=O,i,i,i,-6.8,-0.27,i
Cc1ccc2nsnc2c1S(=O)(=O)Nc1cccc2nsnc12,i,11*,i,5.2*,2.15,i
CCOC(=O)CCC(=O)NNC(=O)COc1ccc(C(C)C)cc1Br,i,i,i,-9.2,-0.07,i
Cc1ccc(S(=O)(=O)N(C)C)cc1NC(=S)Nc1cccc2ccccc12,-7.13*,i,i,-5.1,-1.9,i
CCn1c(CNc2ccc(Cl)cc2)nnc1SCC(=O)OC1CCCCC1,i,i,i,-4.8,-6.62*,i
COc1ccc(C(F)(F)F)cc1N/C=C/c1nnnn1-c1ccc(C)cc1,-6.72*,i,i,-11.6,-0.93,i
Oc1ccccc1CN1CCC(C(O)(c2ccccc2)c2ccccc2)CC1,i,i,i,-9.0,-5.24*,i
CCCN1CNC(=S)N(c2cccc(C)c2)C1,i,i,i,-6.2,-0.01,i
CCn1c(/C=C/c2ccc(O)cc2)nc2ccccc2c1=O,i,i,i,-8.2,-0.9,i
COc1ccc(CN(C(=O)/C=C/c2ccco2)C2CCS(=O)(=O)C2)cc1 (stereo not drawn),i,i,i,-4.3,0.03,i
SMILES,KCNK9 inh,KCNQ1 pot,KCNK3 block,hERG rescue,Kir21 inh,KCNQ1 block
Cc1ccc(S(=O)(=O)CCC(=O)OCC(=O)c2cc(C)n(C)c2C)cc1,x,x,i,x,x,x
N#CC1=C(N)SC(N)=C(C#N)C1CCC1CCCCC1,i,i,x,-29.6,-5.2,9*
N#Cc1ccc(S(=O)(=O)NC2CC2)cc1,i,i,i,-4.9,-0.83,i
COc1ccc(-c2[nH]c3ccccc3c2SCCNC(=O)c2cc3ccccc3oc2=O)cc1,i,i,i,-15.9,0.67,8*
O=C(Nc1c[nH]c(=O)[nH]c1=O)c1ccc2c(c1)C(=O)N(c1cccc([N+](=O)[O-])c1)C2=O,i,i,i,0.7,1.93,i
Cc1ccc(C(C[N+](=O)[O-])c2c(C)[nH]n(-c3ccccc3)c2=O)cc1 (stereo not drawn),i,i,i,-13.1,-11.5*,i
COc1cc(CC(=O)OCC(=O)c2c[nH]c3ccccc23)cc(OC)c1OC,x,x,i,x,x,x
CCN(CC)c1ccc2cc(S(=O)(=O)c3ccc(Cl)cc3)c(=O)oc2c1,i,i,i,-8.1,-1.57,10*
CCCOc1ccc(C(=O)NC(=S)NNC(=O)c2c(-c3ccccc3)noc2C)cc1,i,15*,i,-12.3,1.31,i
Cc1sc2ncnc(N3CCN(S(=O)(=O)c4ccc(C(C)(C)C)cc4)CC3)c2c1C,x,x,i,x,x,x
O=C1CSC(c2ccccc2[N+](=O)[O-])N1c1ccccc1 (stereo not drawn),i,i,i,-8.3,-4.45*,i
Fc1ccccc1CSc1nncn1NC/C=C/c1ccccc1,i,i,i,-15.3,-1.03,i
S=c1[nH]nc(-c2ccccn2)n1/N=C/c1ccc(-c2ccccc2Br)o1,i,i,i,13.7*,-0.79,i
CN(C)C(CNC(=O)c1ccc(C(=O)c2ccccc2)cc1)c1ccccc1 (stereo not drawn),i,i,i,-5.3,-2.11,i
COc1ccc(C(=O)C2CCCN(C(=O)c3n[nH]c4c3CCCC4)C2)cc1OC (stereo not drawn),i,i,i,-11.3,-0.69,i
O=S(=O)(NCc1cccs1)c1ccc(Br)cc1,i,i,i,-7.0,-1.27,i
Cc1ccc(S(=O)(=O)N2CCN(c3ncnc4scc(-c5ccccc5)c34)CC2)cc1,x,x,i,x,x,x
CN1Cc2sc(NC(=S)NC(=O)c3ccccc3)c(C#N)c2CC1(C)C,i,i,i,-14.6,1.34,8*
Cc1ccc(N(Cc2ccccc2)C(=O)CN2C(=O)NC3(CCCC3)C2=O)cc1,i,i,i,-1.9,0.01,i
COc1cccc(CNCCc2c[nH]c3ccccc23)c1OCc1ccccc1,i,i,i,-15.1,-9.49*,i
CCN(CC)C(=O)COc1ccc2oc(C)c(C(=O)OC(C)C)c2c1,i,i,i,-18.6,-4.25*,i
CCOC(=O)C1=C(c2ccccc2)NC(=O)NC1c1ccc(OC)c(OC)c1 (stereo not drawn),i,i,i,5.7*,0.1,i
CC(NC(=O)/C(C#N)=C/c1ccc(Cl)c([N+](=O)[O-])c1)c1ccccc1 (stereo not drawn),i,i,x,-18.2,-5.48*,i
